{
  "source": "ChEMBL document CHEMBL1139977",
  "about": "“Synthesis and RET protein kinase inhibitory activity of 3-arylureidobenzylidene-indolin-2-ones” (Bioorg Med Chem Lett, 2007)",
  "key": {"NIH3T3MEN2A": {"system": "NIH3T3MEN2A", "test": "Reversion of RET C634R mutant oncogene-transformed morphologic phenotype of mouse NIH3T3MEN2A cells at 10 uM after 72 hrs", "assay_type": "functional, cell-based"}, "[1]": {"test": "Antiproliferative activity against RET C634R mutant oncogene-transformed mouse NIH3T3MEN2A after 72 hrs", "assay_type": "functional", "outline": "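Cells kept at 37 °C in 10% CO2 in DMEM. NIH3T3MEN2A were grown with 5% serum; parental NIH3T3 and NIH3T3H-RAS with 10% calf serum. Compounds were dissolved in DMSO and diluted in medium to 0.5% solvent final.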"}, "NIH3T3 [2]": {"system": "NIH3T3", "test": "Antiproliferative activity against mouse NIH3T3 after 72 hrs", "details": "NIH3T3, 72 h"}, "NIH3T3 [3]": {"system": "NIH3T3", "test": "Antiproliferative activity against H-RAS transformed mouse NIH3T3 cells after 72 hrs", "details": "NIH3T3, 72 h"}, "[4]": {"target": "T1, Proto-oncogene tyrosine-protein kinase receptor Ret (Homo sapiens, UniProt P07949)", "T1 sequence (P07949 whole entry)": "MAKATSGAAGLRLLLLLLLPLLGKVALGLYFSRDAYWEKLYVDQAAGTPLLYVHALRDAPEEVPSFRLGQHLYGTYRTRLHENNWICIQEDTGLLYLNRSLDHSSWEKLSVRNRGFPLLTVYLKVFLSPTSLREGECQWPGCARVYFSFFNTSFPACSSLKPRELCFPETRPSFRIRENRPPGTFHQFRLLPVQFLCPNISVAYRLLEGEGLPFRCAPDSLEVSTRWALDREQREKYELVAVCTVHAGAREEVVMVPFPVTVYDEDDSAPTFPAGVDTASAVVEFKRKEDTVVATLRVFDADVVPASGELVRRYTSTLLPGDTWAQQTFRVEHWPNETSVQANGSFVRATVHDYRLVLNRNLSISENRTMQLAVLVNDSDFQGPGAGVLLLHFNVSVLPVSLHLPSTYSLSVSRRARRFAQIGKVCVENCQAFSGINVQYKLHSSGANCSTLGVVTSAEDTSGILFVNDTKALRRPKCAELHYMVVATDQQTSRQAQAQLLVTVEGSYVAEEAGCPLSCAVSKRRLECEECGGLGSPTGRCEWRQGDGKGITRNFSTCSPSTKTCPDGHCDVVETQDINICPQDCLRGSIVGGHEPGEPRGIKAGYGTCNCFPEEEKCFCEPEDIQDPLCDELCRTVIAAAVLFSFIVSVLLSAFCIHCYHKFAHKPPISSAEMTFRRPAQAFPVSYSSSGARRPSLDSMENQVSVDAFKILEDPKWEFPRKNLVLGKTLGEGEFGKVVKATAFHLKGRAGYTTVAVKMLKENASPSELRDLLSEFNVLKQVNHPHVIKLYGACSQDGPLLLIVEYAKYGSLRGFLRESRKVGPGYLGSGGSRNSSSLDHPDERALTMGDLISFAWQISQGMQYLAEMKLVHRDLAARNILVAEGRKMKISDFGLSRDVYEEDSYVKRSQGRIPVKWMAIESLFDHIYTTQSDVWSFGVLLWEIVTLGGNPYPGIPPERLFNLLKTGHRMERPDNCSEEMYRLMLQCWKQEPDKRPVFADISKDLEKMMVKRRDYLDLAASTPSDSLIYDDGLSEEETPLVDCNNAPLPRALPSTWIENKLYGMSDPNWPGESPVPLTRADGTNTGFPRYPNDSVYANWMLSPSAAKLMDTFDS", "test": "Inhibition of RET in mouse NIH3T3MEN2A cells up to 3 uM", "assay_type": "cell-based", "outline": "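NIH3T3MEN2A cells (DMEM with 5% serum, 37 °C, 10% CO2) were exposed to vehicle or a range of concentrations for 24 h, with DMSO at 0.5% final. Whole-cell lysates were Western blotted for Ret autophosphorylation with anti-pTyr (4G10) and anti-pRet-Tyr1062 antibodies, and Ret protein expression was also probed.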"}, "[5]": {"target": "T1, Proto-oncogene tyrosine-protein kinase receptor Ret", "test": "Inhibition of RET in mouse NIH3T3MEN2A cells", "assay_type": "cell-based"}},
  "note": "Calls of active or inactive are those of the source. No cut-off for these calls is given here.",
  "data": [
    {"compound": "COc1cc2c(cc1OC)/C(=C\\c1ccc(C(=O)Nc3ccccc3)cc1)C(=O)N2", "values": [
      {"measurement": "Activity", "setting": "NIH3T3MEN2A", "result": "inactive"},
      {"measurement": "IC50", "setting": "[1]", "result": 12.2, "unit": "µM"}
    ]},
    {"compound": "COc1cc2c(cc1OC)/C(=C\\c1ccc(NC(=O)Nc3ccc(F)cc3)cc1)C(=O)N2", "values": [
      {"measurement": "Activity", "setting": "NIH3T3MEN2A", "result": "inactive"},
      {"measurement": "IC50", "setting": "[1]", "result": 6.1, "unit": "µM"}
    ]},
    {"compound": "O=C(Nc1ccccc1)Nc1ccc(/C=C2\\C(=O)Nc3ccc(Cl)cc32)cc1", "values": [
      {"measurement": "Activity", "setting": "NIH3T3MEN2A", "result": "inactive"},
      {"measurement": "IC50", "setting": "[1]", "result": "> 40", "unit": "µM"}
    ]},
    {"compound": "O=C(Nc1ccccc1)Nc1ccc(/C=C2/C(=O)Nc3ccccc32)cc1", "values": [
      {"measurement": "Activity", "setting": "NIH3T3MEN2A", "result": "inactive"},
      {"measurement": "IC50", "setting": "[1]", "result": 10, "unit": "µM"}
    ]},
    {"compound": "COc1cc2c(cc1OC)N(C)C(=O)/C2=C/c1ccc(NC(=O)Nc2ccccc2)cc1", "values": [
      {"measurement": "Activity", "setting": "NIH3T3MEN2A", "result": "Active"},
      {"measurement": "IC50", "setting": "[1]", "result": 4.1, "unit": "µM"},
      {"measurement": "IC50", "setting": "NIH3T3 [2]", "result": 6.6, "unit": "µM"},
      {"measurement": "IC50", "setting": "NIH3T3 [3]", "result": 5.4, "unit": "µM"},
      {"measurement": "Activity", "setting": "[4]", "result": "inactive"}
    ]},
    {"compound": "COc1cc2c(cc1OC)/C(=C\\c1ccc(NC(=O)N3CCN(C)CC3)cc1)C(=O)N2", "values": [
      {"measurement": "Activity", "setting": "NIH3T3MEN2A", "result": "Active"},
      {"measurement": "IC50", "setting": "[1]", "result": 15.8, "unit": "µM"},
      {"measurement": "IC50", "setting": "[5]", "result": "> 3", "unit": "µM"}
    ]},
    {"compound": "O=C(Nc1ccccc1)Nc1ccc(/C=C2\\C(=O)N(O)c3ccccc32)cc1", "values": [
      {"measurement": "Activity", "setting": "NIH3T3MEN2A", "result": "inactive"},
      {"measurement": "IC50", "setting": "[1]", "result": 7.5, "unit": "µM"}
    ]},
    {"compound": "COc1ccc(NC(=O)Nc2ccc(/C=C3/C(=O)Nc4cc(OC)c(OC)cc43)cc2)cc1", "values": [
      {"measurement": "Activity", "setting": "NIH3T3MEN2A", "result": "Active"},
      {"measurement": "IC50", "setting": "[1]", "result": 3.6, "unit": "µM"},
      {"measurement": "IC50", "setting": "NIH3T3 [2]", "result": 14.7, "unit": "µM"},
      {"measurement": "IC50", "setting": "NIH3T3 [3]", "result": 12.3, "unit": "µM"}
    ]},
    {"compound": "COc1cc2c(cc1OC)/C(=C\\c1ccc(NC(=O)Nc3ccc(N(C)C)cc3)cc1)C(=O)N2", "values": [
      {"measurement": "Activity", "setting": "NIH3T3MEN2A", "result": "inactive"},
      {"measurement": "IC50", "setting": "[1]", "result": "> 40", "unit": "µM"}
    ]},
    {"compound": "COc1cc2c(cc1OC)/C(=C\\c1ccc(NC(=O)Nc3ccc4c(c3)OCO4)cc1)C(=O)N2", "values": [
      {"measurement": "Activity", "setting": "NIH3T3MEN2A", "result": "inactive"},
      {"measurement": "IC50", "setting": "[1]", "result": 19.4, "unit": "µM"}
    ]},
    {"compound": "COc1cc2c(cc1OC)/C(=C\\c1ccc(O)cc1)C(=O)N2", "values": [
      {"measurement": "Activity", "setting": "NIH3T3MEN2A", "result": "Active"},
      {"measurement": "IC50", "setting": "[1]", "result": 3.6, "unit": "µM"},
      {"measurement": "IC50", "setting": "NIH3T3 [2]", "result": 16.3, "unit": "µM"},
      {"measurement": "IC50", "setting": "NIH3T3 [3]", "result": 19.7, "unit": "µM"},
      {"measurement": "IC50", "setting": "[5]", "result": 0.17, "unit": "µM"}
    ]},
    {"compound": "O=C(Nc1ccccc1)Nc1ccc(/C=C2\\C(=O)Nc3ccccc32)cc1", "values": [
      {"measurement": "Activity", "setting": "NIH3T3MEN2A", "result": "inactive"},
      {"measurement": "IC50", "setting": "[1]", "result": "> 40", "unit": "µM"}
    ]},
    {"compound": "COc1cc2c(cc1OC)/C(=C\\c1ccc(NC(=O)Nc3ccccc3)cc1)C(=O)N2", "values": [
      {"measurement": "Activity", "setting": "NIH3T3MEN2A", "result": "Active"},
      {"measurement": "IC50", "setting": "[1]", "result": 4.6, "unit": "µM"},
      {"measurement": "IC50", "setting": "NIH3T3 [2]", "result": 14, "unit": "µM"},
      {"measurement": "IC50", "setting": "NIH3T3 [3]", "result": 8.7, "unit": "µM"}
    ]},
    {"compound": "COc1cc2c(cc1OC)C(Cc1ccc(NC(=O)Nc3ccccc3)cc1)C(=O)N2", "note": "(stereo unspecified)", "values": [
      {"measurement": "Activity", "setting": "NIH3T3MEN2A", "result": "inactive"},
      {"measurement": "IC50", "setting": "[1]", "result": 21.5, "unit": "µM"}
    ]},
    {"compound": "COc1cc2c(cc1OC)/C(=C\\c1ccc(NC(=O)Nc3ccncc3)cc1)C(=O)N2", "values": [
      {"measurement": "Activity", "setting": "NIH3T3MEN2A", "result": "inactive"},
      {"measurement": "IC50", "setting": "[1]", "result": 4.7, "unit": "µM"}
    ]}
  ]
}
